ChEMBL document CHEMBL1156559, “Efficient synthesis and utilization of phenyl-substituted heteroaromatic carboxylic acids as aryl diketo acid isosteres in the design of novel HIV-1 integrase inhibitors” (Bioorg Med Chem Lett, 2008)

What was measured:
[1] = Cytotoxicity against human C8166 cells by MTT method; format: cell-based
How it was run: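 C8166 cell proliferation measured by MTT, expressed as the concentration reducing proliferation by 50%. Values are means of two separate experiments.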

[2] = test system: Human immunodeficiency virus 1; experiment: Antiviral activity against HIV1 3B assessed as inhibition of virus-induced cytopathogenicity in human C8166 cells after 4 days by MTT assay; format: functional, organism-based; settings: Human immunodeficiency virus 1, 3B, C8166, 96 h
How it was run: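 Protection of C8166 cells from HIV-1-induced cytopathogenicity, expressed as the 50% effective concentration. Values are means of two separate experiments.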

[3] = biological target: T1, Human immunodeficiency virus type 1 integrase (Human immunodeficiency virus 1, UniProt Q7ZJM1); experiment: Inhibition of HIV1 wild type integrase strand transfer activity
T1 sequence (Q7ZJM1 whole entry): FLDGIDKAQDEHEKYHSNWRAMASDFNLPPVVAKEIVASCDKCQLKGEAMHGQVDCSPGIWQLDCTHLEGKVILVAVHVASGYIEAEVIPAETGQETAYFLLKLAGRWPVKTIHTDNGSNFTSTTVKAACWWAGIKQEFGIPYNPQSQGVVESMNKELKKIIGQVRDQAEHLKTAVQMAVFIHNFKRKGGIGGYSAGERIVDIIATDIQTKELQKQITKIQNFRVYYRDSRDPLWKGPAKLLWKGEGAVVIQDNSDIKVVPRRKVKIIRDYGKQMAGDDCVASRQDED
How it was run: (§1)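 Wild-type integrase at 200 nM final was preincubated with inhibitor at 30 °C for 30 min. Buffer: 50 mM NaCl, 1 mM Hepes pH 7.5, 7.5 mM MnCl2, 0.1 mg/ml BSA, 10 mM 2-mercaptoethanol, 10% glycerol, 10% DMSO, 25 mM MOPS pH 7.2. Read-out was conversion of 21-mer DNA substrate to 19-mer (3'-processing) or to strand-transfer products. % inhibition was set against DNA-alone and DNA+IN controls. IC50 came from log concentration vs % inhibition.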

[4] = biological target: T1, Human immunodeficiency virus type 1 integrase; experiment: Inhibition of HIV1 wild type integrase 3'-processing activity; how it was run: as §1
[5] = Therapeutic index, ratio of CC50 for human C8166 cells to EC50 for HIV1 3B; format: cell-based; settings: read-out: Ratio CC50/EC50
How it was run: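 Computed as CC50/EC50 from the C8166 MTT cytostatic and HIV-1 cytoprotection assays, each a mean of two separate experiments.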

IC50 [3]	IC50 [4]	Structure (SMILES)	CC50 [1]	EC50 [2]	selectivity ratio [5]
68 µM	> 100 µM	O=C(O)c1cc(-c2cccc(OCc3ccccc3)c2)on1	206 µM	91 µM	2.27
81 µM	> 100 µM	O=C(O)c1cc(-c2cccc(OCc3ccccc3)c2)no1	282 µM	7.2 µM	39.2
100 µM	> 100 µM	O=C(O)c1cc(-c2cccc(OCc3ccccc3)c2)[nH]n1	640 µM	277 µM	2.31
> 100 µM	> 100 µM	COC(=O)c1cc(-c2ccc([N+](=O)[O-])cc2)[nH]n1	> 809 µM	253 µM	> 3.2
97 µM	> 100 µM	O=C(O)c1cc(-c2ccc([N+](=O)[O-])cc2)on1	> 854 µM	199 µM	> 4.3
27 µM	> 100 µM	O=C(NO)c1cc(-c2cccc(OCc3ccccc3)c2)on1	136 µM	62.8 µM	2.17
> 100 µM	> 100 µM	O=C(O)c1cc(-c2cccc(OCc3ccccc3)c2)ns1	246 µM	51.7 µM	4.76
> 100 µM	> 100 µM	O=C(O)c1csnc1-c1cccc(OCc2ccccc2)c1	> 642 µM	58 µM	> 11
> 100 µM	> 100 µM	O=C(O)c1cc(-c2ccc([N+](=O)[O-])cc2)[nH]n1	> 857 µM	3.6 µM	> 238
